Columns and labels:
[1] = rats, 4-week GLP toxicology study; cited from earlier work
[2] = test system: regulatory T cells (Tregs) in peripheral blood mononuclear cells (PBMCs); details: PBMCs incubated for 24 h with high-dose JPI-289; cited from earlier work
Single ascending dose = format: in vivo, human; details: for Tmax: max]
In short: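 Single 0.5 h iv infusion in saline. Plasma sampled predose to 48 h, stored −70°C; urine collected in intervals to 24 h with volumes. Validated HPLC-MS/MS, deuterated internal standard, positive ESI MRM m/z 344.3→201.2. Plasma range 1–3000 or 10–30,000 ng/mL and urine 5–15,000 or 50–150,000 ng/mL, by dose group. Noncompartmental analysis on actual times; AUCinf = AUClast + Clast/λz; CLR = Ae/AUClast.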

[3] = Major metabolites in samples of the highest dose groups; format: in vivo, human; details: 600 mg in SAD and 450 mg in MAD
stroke animal model = details: ref unpublished data on file, Jeil Pharma, Seoul, Korea; cited from earlier work
[4] = single iv 35 mg over 0.5 h, n=6, mean (SD)
[5] = single iv 75 mg over 0.5 h, n=6, mean (SD)
[6] = single iv 150 mg over 0.5 h, n=6, mean (SD)
[7] = single iv 300 mg over 0.5 h, n=6, mean (SD)
[8] = single iv 600 mg over 0.5 h, n=6, mean (SD)
[9] = single iv, all doses 35-600 mg, Total n=30, mean (SD)

CCOc1cc(CN2CCOCC2)cc2[nH]c(=O)c3c(c12)NCCC3.Cl.Cl.O.O [JPI-289]
no observed adverse event level [1]: 40 mg/kg
proportions of regulatory T cells (Tregs) [2]: can be increased
AUCinf (Single ascending dose; [4]): 665.50 (149.62) ng·h/mL
AUCinf/dose (Single ascending dose; [4]): 19.01 (4.28) ng·h/mL/mg
AUClast (Single ascending dose; [4]): 658.82 (148.39) ng·h/mL
Ae (amount of unchanged drug in urine) (Single ascending dose; [4]): 0.56 (0.22) mg
CL (Single ascending dose; [4]): 54.88 (12.54) L/h
CLR (renal clearance) (Single ascending dose; [4]): 0.84 (0.28) L/h
Cmax (Single ascending dose; [4]): 422.72 (102.10) ng/mL
Cmax/dose (Single ascending dose; [4]): 12.08 (2.92) ng/mL/mg
Vd,ss (Single ascending dose; [4]): 101.33 (26.74) L
Vz (Single ascending dose; [4]): 160.73 (42.91) L
t1/2z (Single ascending dose; [4]): 2.18 (1.01) h
Tmax (Single ascending dose; single iv 35 mg over 0.5 h, n=6, median [min): 0.47 [0.33, 0.50] h
AUCinf (Single ascending dose; [5]): 1947.57 (366.92) ng·h/mL
AUCinf/dose (Single ascending dose; [5]): 25.97 (4.89) ng·h/mL/mg
AUClast (Single ascending dose; [5]): 1940.45 (367.40) ng·h/mL
Ae (amount of unchanged drug in urine) (Single ascending dose; [5]): 1.74 (0.71) mg
CL (Single ascending dose; [5]): 39.77 (8.07) L/h
CLR (renal clearance) (Single ascending dose; [5]): 0.88 (0.26) L/h
Cmax (Single ascending dose; [5]): 1197.77 (173.37) ng/mL
Cmax/dose (Single ascending dose; [5]): 15.97 (2.31) ng/mL/mg
Vd,ss (Single ascending dose; [5]): 91.18 (17.49) L
Vz (Single ascending dose; [5]): 183.32 (61.92) L
t1/2z (Single ascending dose; [5]): 3.21 (0.81) h
Tmax (Single ascending dose; single iv 75 mg over 0.5 h, n=6, median [min): 0.48 [0.33, 0.52] h
AUCinf (Single ascending dose; [6]): 6057.90 (1533.04) ng·h/mL
AUCinf/dose (Single ascending dose; [6]): 40.39 (10.22) ng·h/mL/mg
AUClast (Single ascending dose; [6]): 6029.78 (1520.32) ng·h/mL
Ae (amount of unchanged drug in urine) (Single ascending dose; [6]): 5.31 (1.49) mg
CL (Single ascending dose; [6]): 26.41 (8.03) L/h
CLR (renal clearance) (Single ascending dose; [6]): 0.89 (0.21) L/h
Cmax (Single ascending dose; [6]): 2481.05 (502.31) ng/mL
Cmax/dose (Single ascending dose; [6]): 16.54 (3.35) ng/mL/mg
Vd,ss (Single ascending dose; [6]): 85.17 (15.31) L
Vz (Single ascending dose; [6]): 118.12 (34.25) L
t1/2z (Single ascending dose; [6]): 3.12 (0.40) h
Tmax (Single ascending dose; single iv 150 mg over 0.5 h, n=6, median [min): 0.48 [0.43, 0.50] h
AUCinf (Single ascending dose; [7]): 10,061.82 (3690.15) ng·h/mL
AUCinf/dose (Single ascending dose; [7]): 33.54 (12.30) ng·h/mL/mg
AUClast (Single ascending dose; [7]): 9786.58 (3534.51) ng·h/mL
Ae (amount of unchanged drug in urine) (Single ascending dose; [7]): 8.37 (3.65) mg
CL (Single ascending dose; [7]): 34.28 (15.06) L/h
CLR (renal clearance) (Single ascending dose; [7]): 0.91 (0.45) L/h
Cmax (Single ascending dose; [7]): 4842.02 (1202.57) ng/mL
Cmax/dose (Single ascending dose; [7]): 16.14 (4.01) ng/mL/mg
Vd,ss (Single ascending dose; [7]): 92.52 (15.20) L
Vz (Single ascending dose; [7]): 124.50 (30.65) L
t1/2z (Single ascending dose; [7]): 2.73 (0.76) h
Tmax (Single ascending dose; single iv 300 mg over 0.5 h, n=6, median [min): 0.48 [0.17, 0.50] h
AUCinf (Single ascending dose; [8]): 32,228.35 (11,796.05) ng·h/mL
AUCinf/dose (Single ascending dose; [8]): 53.71 (19.66) ng·h/mL/mg
AUClast (Single ascending dose; [8]): 32,066.88 (11,725.80) ng·h/mL
Ae (amount of unchanged drug in urine) (Single ascending dose; [8]): 25.32 (6.50) mg
CL (Single ascending dose; [8]): 21.34 (9.69) L/h
CLR (renal clearance) (Single ascending dose; [8]): 0.84 (0.20) L/h
Cmax (Single ascending dose; [8]): 10,381.25 (2097.17) ng/mL
Cmax/dose (Single ascending dose; [8]): 17.30 (3.50) ng/mL/mg
Vd,ss (Single ascending dose; [8]): 73.01 (13.20) L
Vz (Single ascending dose; [8]): 81.46 (16.60) L
t1/2z (Single ascending dose; [8]): 2.88 (0.72) h
Tmax (Single ascending dose; single iv 600 mg over 0.5 h, n=6, median [min): 0.50 [0.48, 0.52] h
AUCinf (Single ascending dose; [9]): 10,192.23 (12,791.37) ng·h/mL
AUCinf/dose (Single ascending dose; [9]): 34.52 (16.32) ng·h/mL/mg
AUClast (Single ascending dose; [9]): 10,096.50 (12,719.54) ng·h/mL
Ae (amount of unchanged drug in urine) (Single ascending dose; [9]): 8.26 (9.65) mg
CL (Single ascending dose; [9]): 35.33 (15.66) L/h
CLR (renal clearance) (Single ascending dose; [9]): 0.87 (0.27) L/h
Cmax (Single ascending dose; [9]): 3864.96 (3789.52) ng/mL
Cmax/dose (Single ascending dose; [9]): 15.61 (3.55) ng/mL/mg
Vd,ss (Single ascending dose; [9]): 88.64 (19.42) L
Vz (Single ascending dose; [9]): 133.63 (51.80) L
t1/2z (Single ascending dose; [9]): 2.83 (0.80) h
Tmax (Single ascending dose; single iv, all doses 35-600 mg, Total n=30, median [min): 0.48 [0.17, 0.52] h
number of metabolites detected [3]: Twenty-two
time after stroke onset at which treatment showed efficacy (stroke animal model): more than 10 h

Reference: publication PMC7415440 (Drug Design, Development and Therapy, 2020)
